Data as given in ChEMBL document CHEMBL1136933 (J Med Chem, 2009).

What was measured:
[1] = molecular target: T1, Muscarinic acetylcholine receptor M3 (Homo sapiens, UniProt P20309); assay: Activation of human muscarinic M3 receptor expressed in CHO cells coexpressing Gq protein assessed as potentiation of acetylcholine-induced intracellular Ca2+ mobilization; assay type: functional, cell-based
Method in brief: (§1)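 Calcium flux assay. Stable CHO lines were seeded at 5 × 10^4 cells/well (M1, M3, M5) or 6 × 10^4 cells/well (Gqi5 M2, M4) and grown overnight at 37 °C, 5% CO2. Cells were loaded 1 h at 37 °C with 2 µM Fluo-4 AM. […] At least three independent determinations, each in duplicate or more.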
Target sequence in this assay (P20309 whole entry): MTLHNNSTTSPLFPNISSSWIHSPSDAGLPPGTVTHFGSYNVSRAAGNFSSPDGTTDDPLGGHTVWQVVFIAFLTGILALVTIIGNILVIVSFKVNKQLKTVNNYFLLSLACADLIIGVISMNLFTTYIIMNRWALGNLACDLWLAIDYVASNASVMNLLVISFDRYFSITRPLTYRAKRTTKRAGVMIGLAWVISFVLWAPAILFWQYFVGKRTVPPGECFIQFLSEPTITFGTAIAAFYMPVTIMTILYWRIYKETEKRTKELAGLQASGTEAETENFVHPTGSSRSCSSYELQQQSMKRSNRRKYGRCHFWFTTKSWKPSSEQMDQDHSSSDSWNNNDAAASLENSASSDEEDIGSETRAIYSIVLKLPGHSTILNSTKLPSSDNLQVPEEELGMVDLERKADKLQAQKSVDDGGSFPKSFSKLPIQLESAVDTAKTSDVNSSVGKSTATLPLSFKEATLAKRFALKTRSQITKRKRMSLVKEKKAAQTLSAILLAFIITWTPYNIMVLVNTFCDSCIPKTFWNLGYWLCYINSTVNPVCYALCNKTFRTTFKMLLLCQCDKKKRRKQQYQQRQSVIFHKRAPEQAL

[2] = molecular target: T2, Muscarinic acetylcholine receptor M1 (Rattus norvegicus, UniProt P08482); assay: Activation of rat muscarinic M1 receptor expressed in CHO cells co-expressing Gq protein assessed as potentiation of acetylcholine-induced intracellular Ca2+ mobilization; assay type: functional, cell-based
T2 sequence (P08482 whole entry): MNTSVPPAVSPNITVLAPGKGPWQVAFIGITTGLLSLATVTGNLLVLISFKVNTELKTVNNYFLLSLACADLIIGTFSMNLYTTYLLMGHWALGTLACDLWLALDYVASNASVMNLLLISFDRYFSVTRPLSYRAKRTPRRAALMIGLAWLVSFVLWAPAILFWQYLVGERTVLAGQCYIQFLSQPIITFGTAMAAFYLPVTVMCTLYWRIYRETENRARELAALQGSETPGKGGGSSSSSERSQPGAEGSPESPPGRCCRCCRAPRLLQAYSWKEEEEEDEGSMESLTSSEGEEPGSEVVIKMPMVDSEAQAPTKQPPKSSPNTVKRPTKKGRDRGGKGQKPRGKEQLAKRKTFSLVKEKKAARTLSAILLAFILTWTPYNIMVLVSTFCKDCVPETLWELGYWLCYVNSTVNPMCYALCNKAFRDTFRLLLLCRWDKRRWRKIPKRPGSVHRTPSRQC

[3] = molecular target: T1, Muscarinic acetylcholine receptor M3; assay: Activation of human muscarinic M3 receptor expressed in CHO cells coexpressing Gq protein assessed as potentiation of acetylcholine-induced intracellular Ca2+ mobilization at 30 uM relative to acetylcholine; assay type: functional, cell-based
Target sequence in this assay (P20309 whole entry, looked up): as the sequence (P20309 whole entry) above

[4] = molecular target: T3, Muscarinic acetylcholine receptor M5 (Homo sapiens) (UniProt P08912); assay: Activation of human muscarinic M5 receptor expressed in CHO cells coexpressing Gq protein assessed as potentiation of acetylcholine-induced intracellular Ca2+ mobilization at 30 uM relative to acetylcholine; assay type: functional, cell-based
T3 sequence (whole entry): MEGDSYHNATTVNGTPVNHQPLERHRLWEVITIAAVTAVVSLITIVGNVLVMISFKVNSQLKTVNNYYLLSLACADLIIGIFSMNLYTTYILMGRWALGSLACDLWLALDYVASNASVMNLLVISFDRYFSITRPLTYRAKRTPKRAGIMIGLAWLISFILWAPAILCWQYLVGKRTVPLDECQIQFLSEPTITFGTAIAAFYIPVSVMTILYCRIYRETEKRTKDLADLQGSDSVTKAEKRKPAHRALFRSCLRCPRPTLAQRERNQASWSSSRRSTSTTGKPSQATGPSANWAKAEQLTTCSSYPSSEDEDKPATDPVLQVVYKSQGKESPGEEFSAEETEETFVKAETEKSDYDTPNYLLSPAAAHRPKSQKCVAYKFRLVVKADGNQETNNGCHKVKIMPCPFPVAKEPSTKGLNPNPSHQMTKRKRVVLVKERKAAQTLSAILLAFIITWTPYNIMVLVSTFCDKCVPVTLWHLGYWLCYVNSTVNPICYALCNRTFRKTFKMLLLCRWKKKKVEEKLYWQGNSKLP

[5] = molecular target: T4, Muscarinic acetylcholine receptor M1 (Rattus norvegicus) (UniProt P08482); assay: Activation of rat muscarinic M1 receptor expressed in CHO cells co-expressing Gq protein assessed as potentiation of acetylcholine-induced intracellular Ca2+ mobilization at 30 uM relative to acetylcholine; assay type: functional, cell-based
T4 sequence (whole entry): T2 sequence (P08482 whole entry)

[6] = molecular target: T5, Muscarinic acetylcholine receptor M2 (Rattus norvegicus, UniProt P10980); assay: Activation of rat muscarinic M2 receptor expressed in CHO cells co-expressing chimeric Gqi5 protein assessed as potentiation of acetylcholine-induced intracellular Ca2+ mobilization; assay type: functional, cell-based; method in brief: as §1
T5 sequence (P10980 whole entry): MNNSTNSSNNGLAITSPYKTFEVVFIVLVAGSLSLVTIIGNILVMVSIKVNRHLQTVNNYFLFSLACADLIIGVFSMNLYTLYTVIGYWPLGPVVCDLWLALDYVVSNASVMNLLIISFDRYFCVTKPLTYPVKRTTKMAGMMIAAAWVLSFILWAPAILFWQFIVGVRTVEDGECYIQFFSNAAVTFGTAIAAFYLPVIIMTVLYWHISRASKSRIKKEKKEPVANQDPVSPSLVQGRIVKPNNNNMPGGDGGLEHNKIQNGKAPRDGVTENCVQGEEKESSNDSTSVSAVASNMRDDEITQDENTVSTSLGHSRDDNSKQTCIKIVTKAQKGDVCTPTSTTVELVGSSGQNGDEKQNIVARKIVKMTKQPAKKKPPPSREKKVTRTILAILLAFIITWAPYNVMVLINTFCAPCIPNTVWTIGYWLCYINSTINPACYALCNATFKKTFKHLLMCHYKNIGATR

[7] = molecular target: T6, Muscarinic acetylcholine receptor M5 (Homo sapiens, UniProt P08912); assay: Activation of human muscarinic M5 receptor expressed in CHO cells coexpressing Gq protein assessed as potentiation of acetylcholine-induced intracellular Ca2+ mobilization; assay type: functional, cell-based
T6 sequence (P08912 whole entry): T3 sequence (whole entry)

[8] = molecular target: T7, Muscarinic acetylcholine receptor M2 (Rattus norvegicus) (UniProt P10980); assay: Activation of rat muscarinic M2 receptor expressed in CHO cells coexpressing chimeric Gqi5 protein assessed as potentiation of acetylcholine-induced intracellular Ca2+ mobilization at 30 uM relative to acetylcholine; assay type: functional, cell-based
T7 sequence (whole entry): T5 sequence (P10980 whole entry)

[9] = molecular target: T8, Muscarinic acetylcholine receptor M4 (Rattus norvegicus, UniProt P08485); assay: Activation of rat muscarinic M4 receptor expressed in CHO cells coexpressing chimeric Gqi5 protein assessed as potentiation of acetylcholine-induced intracellular Ca2+ mobilization; assay type: functional, cell-based; method in brief: as §1
T8 sequence (P08485 whole entry): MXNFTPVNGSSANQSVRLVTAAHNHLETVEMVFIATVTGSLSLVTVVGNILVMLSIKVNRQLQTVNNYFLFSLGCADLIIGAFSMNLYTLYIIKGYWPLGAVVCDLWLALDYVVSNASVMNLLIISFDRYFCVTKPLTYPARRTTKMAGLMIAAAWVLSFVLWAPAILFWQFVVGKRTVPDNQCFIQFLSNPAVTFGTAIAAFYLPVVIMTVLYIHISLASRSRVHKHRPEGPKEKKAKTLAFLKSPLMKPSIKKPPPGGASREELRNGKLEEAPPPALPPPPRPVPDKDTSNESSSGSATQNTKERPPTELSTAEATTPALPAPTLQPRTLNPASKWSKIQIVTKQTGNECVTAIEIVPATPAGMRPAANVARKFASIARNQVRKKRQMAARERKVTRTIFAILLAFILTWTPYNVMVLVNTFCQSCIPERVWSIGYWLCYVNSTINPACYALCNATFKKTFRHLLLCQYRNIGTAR

[10] = molecular target: T3, Muscarinic acetylcholine receptor M5 (Homo sapiens); assay: Inhibition of [3H]NMS binding to human muscarinic M5 receptor expressed in CHO cells coexpressing Gq protein at 30 uM by scintillation counting; assay type: cell-based

O=C1C(=O)N(Cc2ccc(C(F)(F)F)cc2)c2c(Cl)cccc21
EC50 [1]: 2.22 µM
EC50 [2]: 3.2 µM
%max [3]: 78%
%max [4]: 70.8%
%max [5]: 67%
EC50 ([6]; read-out: EC50): 2.84 µM
EC50 [7]: 2.11 µM
%max [8]: 55%
EC50 ([9]; read-out: EC50): > 10 µM

O=C1C(=O)N(Cc2ccc(Br)cc2)c2ccccc21
EC50 [1]: 6.38 µM
EC50 [2]: 6.04 µM
%max [3]: 65.5%
%max [4]: 74.4%
inhibition [10]: 50%
%max [5]: 82.4%
EC50 ([6]; cho): Not Active
EC50 [7]: 4.08 µM
EC50 ([9]; cho): Not Active
